Measurements pooled from the literature.
Compare with care: the assays were run in different laboratories.
Organism: Pseudomonas aeruginosa
Read-out: microbial growth

`CC[C@H]1OC(=O)[C@H](C)[C@@H](O[C@H]2C[C@@](C)(OC)[C@@H](O)[C@H](C)O2)[C@H](C)[C@@H](O[C@@H]2O[C@H](C)C[C@H](N(C)C)[C@H]2O)[C@](C)(O)C[C@@H](C)CN(C)[C@H](C)[C@@H](O)[C@]1(C)O` gave an MIC of 32 µg/mL (broth dilution; ATCC27853).
The MIC of `[H]/N=C(\N/C(=N/[H])NCCCCCCNC(=N)NC(=N)Nc1ccc(Cl)cc1)Nc1ccc(Cl)cc1` is reported as 8 µM (PAO1).
`CC1(C)S[C@@H]2[C@H](NC(=O)[C@H](N)c3ccc(O)cc3)C(=O)N2[C@H]1C(=O)O` gave an MIC of > 64 µg/mL (broth dilution; ATCC27853).
`Cc1ccc2[nH]nc(-c3nnc(Nc4ccc(Br)cc4)s3)c2c1` has an MIC of 243 µg/mL (ATCC27853).
With `CCCCCCCCCCCC[N+](C)(C)Cc1ccccc1` the MIC was 250 µM (PAO1).
`Cc1ccc2[nH]nc(-c3nnc(Nc4ccc(O)cc4)s3)c2c1` gave an MIC of 63.9 µg/mL (ATCC27853).
`C[C@@H](O)[C@H]1C(=O)N2C(C(=O)O)=C(S[C@@H]3CN[C@H](C(=O)N(C)C)C3)[C@H](C)[C@H]12` has an MIC of 0.25 µg/mL (ATCC27853; drug-resistant strain).
The MIC of `CCCCCCC#Cc1cncc(-c2nnc(SCc3cc(C(F)(F)F)cc(C(F)(F)F)c3)n2CCCN)c1` is reported as > 64 µg/mL (broth dilution; DSM1128).
The MIC of `COc1ccc2ccc(O)c(/C=N/[C@H]3CCCC[C@H]3/N=C/c3ccc(-c4ccccc4)cc3O)c2c1` is reported as > 40 µM (broth dilution; clinical isolate).
`Cc1cc(O)cc(Nc2nnc(-c3n[nH]c4ccc(C)cc34)s2)c1` has an MIC of 147 µg/mL (ATCC27853).
With `CC(C)c1ccc(/C=C2\N=C(SCC(=O)O)N(c3ccccc3)C2=O)cc1` the MIC was 12 µg/mL (broth dilution; ATCC27 ATCC27853).
The MIC of `COc1ccc2ccc(O)c(/C=N/[C@H]3CCCC[C@H]3/N=C/c3ccc(OCCN4CCCCC4)cc3O)c2c1` is reported as > 40 µM (broth dilution).
`CNC(C)C1CCC(N)C(OC2C(N)CC(N)C(OC3OCC(C)(O)C(NC)C3O)C2O)O1` (stereo not shown) has an MIC of 2 µg/mL (broth dilution; ATCC27853).
With `Cc1ccc2[nH]nc(-c3nnc(Nc4ccc(Cl)c(Br)c4)s3)c2c1` the MIC was 254 µg/mL (ATCC27853).
`CCCCCCC#Cc1cncc(-c2nnc(SCc3cc([N+](=O)[O-])cc([N+](=O)[O-])c3)n2CCCN)c1` gave an MIC of > 64 µg/mL (broth dilution; DSM1128).
The MIC of `OB1OCc2cc(F)ccc21` is reported as 128 µg/mL (broth dilution).
For `CC1(C)S[C@@H]2[C@H](NC(=O)[C@H](N)c3ccccc3)C(=O)N2[C@H]1C(=O)O`, the MIC was 64 µg/mL (broth dilution; ATCC27853).
For `COc1ccc2ccc(O)c(/C=N/[C@H]3CCCC[C@H]3/N=C/c3c(O)cccc3F)c2c1`, the MIC was > 40 µM (broth dilution; clinical isolate).
`Cc1cc(Nc2nnc(-c3n[nH]c4ccc(C)cc34)s2)cc([N+](=O)[O-])c1` gave an MIC of 187 µg/mL (ATCC27853).
The MIC of `CCCCCCC#Cc1cncc(-c2nnc(SCc3ccc(Cl)cc3)n2CCCN)c1` is reported as > 64 µg/mL (broth dilution; DSM1128).
`Cc1ccc2[nH]nc(-c3nnc(Nc4ccc(Cl)cc4)s3)c2c1` has an MIC of 119 µg/mL (ATCC27853).
The MIC of `C[C@H]1[C@H](NC(=O)/C(=N\OC(C)(C)C(=O)O)c2csc(N)n2)C(=O)N1S(=O)(=O)O` is reported as 2 µg/mL (broth dilution; ATCC27853).
